From ChEMBL document CHEMBL1130405, “Cross-linking and sequence specific alkylation of DNA by aziridinyl quinones. 2. Structure requirements for sequence selectivity” (J Med Chem, 1997)

system: K562; assay: In vitro cytotoxicity tested against human chronic leukemia K562 cells; assay type: functional, cell-based
Summary of the method: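 Human K562 chronic myeloid leukaemia cells, kept in log-phase suspension in RPMI 1640 with 10% horse serum at 37 °C, 5% CO2. Seeded at 600 cells/well and given continuous drug exposure for 5 days. Growth was read by MTT absorbance at 540 and 640 nm. Inhibition of growth was plotted against concentration, in triplicate at each concentration.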

In order of falling IC50:
1. CC1=CC(=O)C(N2CC2)=C(C)C1=O  476 nM
2. CC1=C(C)C(=O)C(N2CC2)=CC1=O  239 nM
3. CC1=CC(=O)C(N2CC2)=CC1=O  216 nM
4. O=C1C=C(N2CC2)C(=O)C(c2ccc(Oc3ccccc3)cc2)=C1N1CC1  170 nM
5. OCC/N=C1C(O)=C(N2CC2)/C(=N\CCO)C(O)=C/1N1CC1  158 nM
6. CC1=C(N2CC2)C(=O)C(Cl)=C(N2CC2)C1=O  76 nM
7. O=C1C(c2ccccc2)=C(N2CC2)C(=O)C(c2ccccc2)=C1N1CC1  67 nM
8. CCOC(=O)NC1=C(N2CC2)C(=O)C(NC(=O)OCC)=C(N2CC2)C1=O [DIAZIQUONE]  63 nM
9. O=C1C(I)=C(N2CC2)C(=O)C(I)=C1N1CC1  50 nM
10. O=C1C(Cl)=C(N2CC2)C(=O)C(Cl)=C1N1CC1  46 nM
11. O=C1C(Br)=C(N2CC2)C(=O)C(Br)=C1N1CC1  42 nM
12. O=C1C(F)=C(N2CC2)C(=O)C(N2CC2)=C1F  39 nM
13. O=C1C=C(N2CC2)C(=O)C(I)=C1N1CC1  12.6 nM
14. O=C1C(F)=C(N2CC2)C(=O)C(F)=C1N1CC1  10 nM
15. O=C1C=C(N2CC2)C(=O)C=C1N1CC1  8.3 nM
16. O=C1C=C(N2CC2)C(=O)C(Br)=C1N1CC1  7.3 nM
17. O=C1C(N2CC2)=C(N2CC2)C(=O)C(N2CC2)=C1N1CC1  5.8 nM
18. O=C1C=C(N2CC2)C(=O)C(Cl)=C1N1CC1  5.3 nM
19. Cc1ccc(C2=C(N3CC3)C(=O)C=C(N3CC3)C2=O)cc1  4.8 nM
20. O=C1C=C(N2CC2)C(=O)C(c2ccccc2)=C1N1CC1  3.1 nM
21. O=C1C=C(N2CC2)C(=O)C(N2CC2)=C1N1CC1 [TRIAZIQUONE]  2.9 nM
22. CC1=C(N2CC2)C(=O)C(C)=C(N2CC2)C1=O  1.8 nM
